This is an account of results in ChEMBL document CHEMBL1140587, “Investigation of the terminal P4 domain in a series of D-phenylglycinamide-based factor Xa inhibitors” (Bioorg Med Chem Lett, 2007).

Series [1] is described as follows: Cmax in rat plasma at 20 mg/kg, po. Type of series: ADME, organism-based. Further details: dose 20 mg/kg, route oral. The gist of the method:
(§1)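 Fasted Fisher rats (n = 3) got one 20 mpk oral gavage, suspended in acacia or CMC/Tween 80. Citrated blood was taken at set times and spun to plasma. Drug level was read as anti-Xa equivalents: plasma at 37 °C for 15 min, S-2222 substrate, human fXa 0.4 U/ml, 405 nm kinetic over 10 min. Values came from triplicate spiked-plasma standards by four-parameter logistic fit; AUC by area algorithm.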

Series [2] concerns the target Coagulation factor X (Homo sapiens) (UniProt P00742). The experiment in a line: Binding affinity to human factor10a.
Series [3] deals with Plasma. Nature of the series: Anticoagulant activity in human plasma assessed as concentration required to double prothrombin time. Type of series: functional.
Series [4] in a line: AUC(0 to 7 hrs) in rat plasma at 20 mg/kg, po. Type of series: ADME, organism-based. Set-up: time < 7 hr, dose 20 mg/kg, route oral. The gist of the method:
as §1

Sequence of Coagulation factor X (Homo sapiens) (P00742 41-179 limits assumed): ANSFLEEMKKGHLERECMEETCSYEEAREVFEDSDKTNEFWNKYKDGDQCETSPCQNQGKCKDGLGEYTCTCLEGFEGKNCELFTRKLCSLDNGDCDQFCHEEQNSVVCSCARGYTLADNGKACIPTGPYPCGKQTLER
Sequence of Coagulation factor X (Homo sapiens) (P00742 235-488 limits assumed): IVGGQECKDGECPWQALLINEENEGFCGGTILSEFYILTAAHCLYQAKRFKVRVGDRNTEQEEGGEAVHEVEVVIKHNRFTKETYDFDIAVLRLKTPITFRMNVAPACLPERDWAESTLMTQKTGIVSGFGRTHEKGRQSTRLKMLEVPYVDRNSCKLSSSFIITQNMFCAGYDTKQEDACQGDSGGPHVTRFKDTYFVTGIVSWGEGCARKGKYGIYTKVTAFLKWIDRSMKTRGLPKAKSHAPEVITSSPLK

Consider `Cc1c[nH]c2cc(C(=O)N[C@@H](C(=O)N3CCC(CN4CCCCC4)CC3)c3ccccc3)ccc12`, for which the peak level in series [1] (Cmax) was 2.4 µM. In addition, the Kapp in series [2] is 110 10^6L/mol. In addition, the Activity in series [3] came out at 1.5 µM. Moreover, the AUC(0-t) (usually exposure summed from dosing to a finite time, without extrapolation to infinity) at 7 h in series [4] amounted to 14000 ng·h/mL.

On to `CN1CCN(CC2CCN(C(=O)[C@H](NC(=O)c3ccc4cc[nH]c4c3)c3ccccc3)CC2)CC1`, for which, in series [2], the Kapp is 1.5 10^6L/mol.

Turning to `CCN(CC)CC1CCN(C(=O)[C@H](NC(=O)c2ccc3cc[nH]c3c2)c2ccccc2)CC1`, the Kapp in series [2] is 28 10^6L/mol. In series [3], the Activity came out at 2.3 µM.

As for `O=C(N[C@@H](C(=O)N1CCC(CN2CCCCC2)CC1)c1ccccc1)c1ccc2c(Cl)c[nH]c2c1`, the peak level in series [1] (Cmax) was 1.7 µM. The Kapp in series [2] is 710 10^6L/mol. Moreover, the Activity in series [3] is 1.1 µM. The same compound showed an AUC(0-t) at 7 h in series [4] of 10000 ng·h/mL.

For the compound `O=C(N[C@@H](C(=O)N1CCC(CN2CC[C@@H](O)C2)CC1)c1ccccc1)c1ccc2cc[nH]c2c1`, the Kapp in series [2] is 4 10^6L/mol.

With `O=C(N[C@@H](C(=O)N1CCC(CN2CCCCC2)CC1)c1ccccc1)c1ccc2cc[nH]c2c1`, the Cmax – broadly, the maximum level reached in the sampled fluid or tissue – in series [1] came to 4.7 µM. Besides, the Kapp in series [2] was 48 10^6L/mol. In addition, the Activity in series [3] turned out to be 1.2 µM. In series [4], this compound showed an AUC(0-t) at 7 h of 23000 ng·h/mL.

Regarding `O=C(N[C@@H](C(=O)N1CCC(CN2CCC[C@H]2CO)CC1)c1ccccc1)c1ccc2cc[nH]c2c1`, the Kapp in series [2] was 9.7 10^6L/mol.

As to `CC(C)NCC1CCN(C(=O)[C@H](NC(=O)c2ccc3cc[nH]c3c2)c2ccccc2)CC1`, the Kapp in series [2] is 7.8 10^6L/mol.

`CN1CCC(C2CCN(C(=O)[C@H](NC(=O)c3ccc4cc[nH]c4c3)c3ccccc3)CC2)CC1` showed a Cmax in series [1] of 4 µM. Also, in series [2], the Kapp is 450 10^6L/mol. In addition, in series [3], the Activity is 1.5 µM. In series [4], this compound returned an AUC(0-t) at 7 h of 19000 ng·h/mL.

For `O=C(N[C@@H](C(=O)N1CCC(CN2CCNCC2)CC1)c1ccccc1)c1ccc2cc[nH]c2c1`, the Kapp in series [2] is 3.9 10^6L/mol.

On to `O=C(N[C@@H](C(=O)N1CCC(CN2CCCC2)CC1)c1ccccc1)c1ccc2cc[nH]c2c1`, for which the Kapp in series [2] is 24 10^6L/mol. Also, the Activity in series [3] worked out at 2.2 µM.

`O=C(N[C@@H](C(=O)N1CCC(CN2CCC(CO)CC2)CC1)c1ccccc1)c1ccc2cc[nH]c2c1`: in series [2], the Kapp is 0.7 10^6L/mol.

As for `O=C(N[C@@H](C(=O)N1CCC(CN2CCC(O)C2)CC1)c1ccccc1)c1ccc2cc[nH]c2c1` (stereo not given in full), the Kapp in series [2] was 5 10^6L/mol.

As to `O=C(N[C@@H](C(=O)N1CCC(CN2CCC(O)CC2)CC1)c1ccccc1)c1ccc2cc[nH]c2c1`, in series [2], the Kapp was 10 10^6L/mol.

Turning to `O=C(N[C@@H](C(=O)N1CCC(CN2CCC[C@@H]2CO)CC1)c1ccccc1)c1ccc2cc[nH]c2c1`, in series [2], the Kapp is 18 10^6L/mol. The Activity in series [3] is 2.2 µM.
